Assay results published in ChEMBL document CHEMBL3877241 (J Med Chem, 2016).
Active and inactive are the calls of the source. The calls are words filed in the database; no cut-off is given here.

Experiments:
MOLM-14 = assay: Induction of apoptosis in human MOLM14 cells assessed as necrotic cells at 1.5 uM after 48 hrs by Annexin-V FITC/propidium iodide staining based flow cytometry (reference value: 0.1%); type: functional
[1] = Antiproliferative activity against human OPM2 cells after 48 hrs by CellTiter-Glo assay; type: functional, cell-based; settings: OPM-2, 48 h
Method in brief: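 OPM2 grown in RPMI 1640 with 10% FBS and penicillin/streptomycin at 37 °C, 5% CO2. Treated at 25,000 cells/well in triplicate for 48 h. Viability read by CellTiter-Glo luminescence. IC50 taken from a sigmoidal fit of % viability vs log concentration.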

[2] = target: T1, Protein deacetylase HDAC6 (Homo sapiens) (UniProt Q9UBN7); assay: Inhibition of HDAC6 in human MOLM14 cells assessed as increase in acetylated tubulin level at 2 times antiproliferative IC50 after 16 to 48 hrs by immunoblot method; type: cell-based; settings: MOLM-14
T1 sequence (whole entry): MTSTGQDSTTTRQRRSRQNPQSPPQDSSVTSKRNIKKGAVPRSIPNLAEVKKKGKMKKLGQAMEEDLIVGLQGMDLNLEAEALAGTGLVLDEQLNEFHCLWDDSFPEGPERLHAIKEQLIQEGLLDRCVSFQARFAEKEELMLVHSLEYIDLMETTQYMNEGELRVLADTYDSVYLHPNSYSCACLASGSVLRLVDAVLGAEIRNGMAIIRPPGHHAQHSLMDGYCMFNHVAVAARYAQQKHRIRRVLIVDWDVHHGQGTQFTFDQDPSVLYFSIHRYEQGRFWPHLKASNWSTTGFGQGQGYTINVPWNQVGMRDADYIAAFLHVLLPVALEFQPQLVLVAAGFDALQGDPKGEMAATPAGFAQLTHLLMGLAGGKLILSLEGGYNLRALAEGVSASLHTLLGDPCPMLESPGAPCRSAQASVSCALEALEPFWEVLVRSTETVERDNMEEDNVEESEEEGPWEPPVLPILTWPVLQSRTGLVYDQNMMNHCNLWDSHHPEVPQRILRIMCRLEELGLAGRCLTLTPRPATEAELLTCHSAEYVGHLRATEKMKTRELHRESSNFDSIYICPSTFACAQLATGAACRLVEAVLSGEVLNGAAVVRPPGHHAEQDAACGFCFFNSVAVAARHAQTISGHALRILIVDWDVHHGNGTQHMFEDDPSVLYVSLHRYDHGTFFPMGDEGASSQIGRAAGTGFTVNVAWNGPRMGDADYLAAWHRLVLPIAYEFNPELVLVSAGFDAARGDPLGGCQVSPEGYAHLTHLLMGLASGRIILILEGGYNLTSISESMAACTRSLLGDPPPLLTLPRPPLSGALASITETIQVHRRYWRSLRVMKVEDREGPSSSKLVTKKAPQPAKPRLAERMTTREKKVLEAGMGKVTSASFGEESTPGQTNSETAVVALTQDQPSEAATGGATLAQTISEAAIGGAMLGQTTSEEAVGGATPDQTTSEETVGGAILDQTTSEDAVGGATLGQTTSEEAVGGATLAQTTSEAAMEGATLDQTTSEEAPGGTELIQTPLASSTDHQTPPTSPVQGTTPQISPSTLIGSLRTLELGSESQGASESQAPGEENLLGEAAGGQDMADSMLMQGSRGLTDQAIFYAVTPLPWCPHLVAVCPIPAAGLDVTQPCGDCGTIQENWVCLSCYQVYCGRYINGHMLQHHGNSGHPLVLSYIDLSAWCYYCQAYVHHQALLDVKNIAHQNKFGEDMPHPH
Method in brief: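 KMS-12-BM or MOLM-14 cells (at least 3x10^6 per condition) treated at about 2x their proliferation IC50 in a time course of 0 to 48 h. Tubastatin (15 μM, 48 h) used as HDAC6 control. Lysates immunoblotted for acetyl-α-tubulin and acetyl-H3 (Lys9/Lys14); re-probed for α-tubulin and H3.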

[3] = target: High affinity nerve growth factor receptor (Homo sapiens, UniProt P04629); assay: Inhibition of human NTRK1 (G475 to G790 residues) expressed in mammalian expression system by KINOMEScan assay
[4] = target: Phosphatidylinositol 4,5-bisphosphate 3-kinase catalytic subunit gamma isoform (Homo sapiens, UniProt P48736); assay: Inhibition of human PI3Kgamma (S144 to A1102 residues) expressed in mammalian expression system assessed as residual activity at 100 nM by KINOMEScan assay relative to control
Method in brief: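 DiscoveRx competition-binding panel of 97 kinases, measuring binding to the kinase ATP site rather than catalytic turnover. The test compound was run at a single 100 nM concentration. Results are given as % of control binding.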

Histone deacetylase 8 = Histone deacetylase 8 (Homo sapiens, UniProt Q9BY41); assay: Inhibition of human recombinant C-terminal His-tagged HDAC8 (1 to 377 residues) expressed in insect cells preincubated with enzyme followed by fluorogenic Arg-His-Lys(Ac)-Lys(Ac)-AMC substrate addition measured after 2 hrs by fluorescence assay
Method in brief: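 HDAC8 in 50 mM Tris-HCl pH 8.0, 137 mM NaCl, 2.7 mM KCl, 1 mM MgCl2 was pre-incubated with compound from DMSO. 50 µM Arg-His-Lys(Ac)-Lys(Ac) substrate was added and the reaction ran 2 h at 30 °C. Trichostatin A developer stopped it, with fluorescence read at Ex/Em 360/460 nm. IC50 from a 10-dose curve.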

[5] = Antiproliferative activity against human PC3 cells after 72 hrs by MTT assay; type: functional, cell-based; settings: PC-3, 72 h
[6] = target: Receptor-type tyrosine-protein kinase FLT3 (Homo sapiens) (UniProt P36888); assay: Inhibition of FLT3 (unknown origin) at 0.1 uM preincubated for 20 mins followed by [33P]ATP addition measured after 120 mins by Hotspot assay relative to control
Method in brief: (§1)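 Radiometric HotSpot kinase assay. Buffer: 20 mM HEPES pH 7.5, 10 mM MgCl2, 1 mM EGTA, 0.02% Brij35, 0.02 mg/mL BSA, 0.1 mM Na3VO4, 2 mM DTT, 1% DMSO. Compound added about 20 min before ATP/[33P]ATP (10 μM final). Reactions run 120 min at 25 °C, spotted on P81 filters and washed in phosphoric acid. Activity expressed relative to DMSO after background subtraction. Single-concentration panel at 100 nM in duplicate.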

HEL 92.1.7 = assay: Inhibition of colony formation in HEL 92.1.7 cells harboring JAK2 V617F mutant after 14 to 16 days; type: functional, cell-based; settings: Homo sapiens
Method in brief: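 HEL cells (200 cells/mL) mixed into methylcellulose semi-solid medium with inhibitor at various concentrations. Incubated 14-16 days, then colonies counted. Data given as mean ± SEM.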

Histone deacetylase 1 = Histone deacetylase 1 (Homo sapiens, UniProt Q13547); assay: Inhibition of full length human recombinant C-terminal FLAG/His-tagged HDAC1 (1 to 482 residues) expressed in sf21 cells preincubated with enzyme followed by fluorogenic Arg-His-Lys-Lys(Ac)-AMC substrate addition measured after 2 hrs by fluorescence assay
[7] = target: Non-receptor tyrosine-protein kinase TYK2 (Homo sapiens, UniProt P29597); assay: Inhibition of TYK2 (unknown origin) at 0.1 uM preincubated for 20 mins followed by [33P]ATP addition measured after 120 mins by Hotspot assay relative to control; method in brief: as §1
Non-receptor tyrosine-protein kinase TYK2, sequence (P29597 whole entry): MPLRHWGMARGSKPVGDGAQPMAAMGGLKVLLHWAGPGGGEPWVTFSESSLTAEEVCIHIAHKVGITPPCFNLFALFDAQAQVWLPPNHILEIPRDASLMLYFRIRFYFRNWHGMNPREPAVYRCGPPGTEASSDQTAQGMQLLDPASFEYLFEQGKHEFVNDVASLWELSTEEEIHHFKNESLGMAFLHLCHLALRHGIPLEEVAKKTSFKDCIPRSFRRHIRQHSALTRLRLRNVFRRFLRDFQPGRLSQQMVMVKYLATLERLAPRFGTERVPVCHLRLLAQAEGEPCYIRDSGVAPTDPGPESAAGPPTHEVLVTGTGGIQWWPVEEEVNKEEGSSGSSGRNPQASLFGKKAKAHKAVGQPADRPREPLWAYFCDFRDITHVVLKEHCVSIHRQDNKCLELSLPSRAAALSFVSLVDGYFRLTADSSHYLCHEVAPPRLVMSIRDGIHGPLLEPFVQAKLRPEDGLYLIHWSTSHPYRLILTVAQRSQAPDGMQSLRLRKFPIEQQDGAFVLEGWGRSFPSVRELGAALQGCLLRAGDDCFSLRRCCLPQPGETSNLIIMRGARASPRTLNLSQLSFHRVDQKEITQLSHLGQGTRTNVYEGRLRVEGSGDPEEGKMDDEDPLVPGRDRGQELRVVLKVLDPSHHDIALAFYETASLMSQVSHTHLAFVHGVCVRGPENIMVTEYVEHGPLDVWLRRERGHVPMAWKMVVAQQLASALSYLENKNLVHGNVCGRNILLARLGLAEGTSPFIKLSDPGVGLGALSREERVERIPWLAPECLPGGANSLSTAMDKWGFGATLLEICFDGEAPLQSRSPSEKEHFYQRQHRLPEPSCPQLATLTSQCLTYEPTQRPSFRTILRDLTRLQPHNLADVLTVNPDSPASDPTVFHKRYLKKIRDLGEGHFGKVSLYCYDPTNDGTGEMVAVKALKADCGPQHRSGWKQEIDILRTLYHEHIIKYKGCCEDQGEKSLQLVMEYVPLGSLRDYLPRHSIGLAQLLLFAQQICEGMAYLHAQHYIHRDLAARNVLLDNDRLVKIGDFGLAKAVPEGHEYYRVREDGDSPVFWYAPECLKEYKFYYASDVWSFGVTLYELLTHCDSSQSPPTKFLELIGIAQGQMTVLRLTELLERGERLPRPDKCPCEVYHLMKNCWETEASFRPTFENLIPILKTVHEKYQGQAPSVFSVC

Receptor-type tyrosine-protein kinase FLT3 (Homo sapiens), sequence (P36888 whole entry): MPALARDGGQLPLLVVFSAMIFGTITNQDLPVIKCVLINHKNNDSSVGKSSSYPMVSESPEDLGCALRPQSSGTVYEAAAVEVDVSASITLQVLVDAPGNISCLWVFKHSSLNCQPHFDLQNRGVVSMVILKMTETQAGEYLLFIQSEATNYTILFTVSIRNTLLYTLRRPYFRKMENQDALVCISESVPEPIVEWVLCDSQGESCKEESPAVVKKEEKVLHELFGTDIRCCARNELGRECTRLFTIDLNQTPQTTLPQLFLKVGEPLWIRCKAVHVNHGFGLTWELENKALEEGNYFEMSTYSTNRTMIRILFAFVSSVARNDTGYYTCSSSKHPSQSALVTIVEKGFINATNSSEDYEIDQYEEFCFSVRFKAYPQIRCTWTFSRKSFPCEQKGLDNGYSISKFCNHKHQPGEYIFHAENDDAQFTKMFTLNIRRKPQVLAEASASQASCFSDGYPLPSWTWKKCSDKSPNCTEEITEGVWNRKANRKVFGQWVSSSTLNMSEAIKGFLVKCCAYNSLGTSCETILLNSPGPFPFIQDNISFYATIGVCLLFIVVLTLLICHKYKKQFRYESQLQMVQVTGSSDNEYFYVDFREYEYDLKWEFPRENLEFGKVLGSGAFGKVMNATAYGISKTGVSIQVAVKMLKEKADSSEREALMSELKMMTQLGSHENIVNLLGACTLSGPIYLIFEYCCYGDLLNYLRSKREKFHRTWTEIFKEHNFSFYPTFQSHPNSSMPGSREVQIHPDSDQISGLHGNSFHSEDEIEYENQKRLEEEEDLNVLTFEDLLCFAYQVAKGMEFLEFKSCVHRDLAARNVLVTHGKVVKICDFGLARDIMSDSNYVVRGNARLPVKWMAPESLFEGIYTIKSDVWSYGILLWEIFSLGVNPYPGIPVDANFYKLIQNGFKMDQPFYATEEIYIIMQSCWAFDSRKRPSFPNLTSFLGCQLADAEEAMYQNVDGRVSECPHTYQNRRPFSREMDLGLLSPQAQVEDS
Phosphatidylinositol 4,5-bisphosphate 3-kinase catalytic subunit gamma isoform, sequence (P48736 whole entry, looked up, the tested form may be a part, canonical isoform): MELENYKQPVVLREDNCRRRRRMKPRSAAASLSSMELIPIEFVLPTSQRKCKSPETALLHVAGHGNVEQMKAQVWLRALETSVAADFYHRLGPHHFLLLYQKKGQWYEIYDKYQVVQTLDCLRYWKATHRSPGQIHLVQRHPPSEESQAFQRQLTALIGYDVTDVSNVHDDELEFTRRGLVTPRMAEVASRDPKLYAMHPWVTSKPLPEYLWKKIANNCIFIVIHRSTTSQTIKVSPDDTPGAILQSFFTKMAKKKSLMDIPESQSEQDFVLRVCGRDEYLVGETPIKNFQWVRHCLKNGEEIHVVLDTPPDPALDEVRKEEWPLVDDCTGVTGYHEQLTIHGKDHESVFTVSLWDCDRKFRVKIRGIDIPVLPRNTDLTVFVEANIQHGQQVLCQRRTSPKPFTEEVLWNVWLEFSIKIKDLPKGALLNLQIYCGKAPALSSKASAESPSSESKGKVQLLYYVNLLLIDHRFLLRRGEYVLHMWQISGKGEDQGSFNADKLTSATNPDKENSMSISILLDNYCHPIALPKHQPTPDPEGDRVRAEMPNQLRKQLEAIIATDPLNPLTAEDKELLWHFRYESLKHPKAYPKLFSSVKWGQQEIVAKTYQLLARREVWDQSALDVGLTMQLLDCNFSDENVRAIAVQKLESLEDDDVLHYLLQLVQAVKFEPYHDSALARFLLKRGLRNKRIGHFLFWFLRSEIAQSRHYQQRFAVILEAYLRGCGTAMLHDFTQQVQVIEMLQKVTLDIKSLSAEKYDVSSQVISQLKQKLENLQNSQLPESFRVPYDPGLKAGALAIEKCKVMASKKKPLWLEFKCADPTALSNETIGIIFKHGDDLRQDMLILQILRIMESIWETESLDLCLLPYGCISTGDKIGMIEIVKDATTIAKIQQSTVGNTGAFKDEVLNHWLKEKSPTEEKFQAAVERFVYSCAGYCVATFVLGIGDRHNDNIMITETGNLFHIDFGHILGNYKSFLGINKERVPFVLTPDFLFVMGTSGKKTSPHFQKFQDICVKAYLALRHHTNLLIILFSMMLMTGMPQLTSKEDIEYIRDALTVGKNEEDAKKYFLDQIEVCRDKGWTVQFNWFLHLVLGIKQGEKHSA
High affinity nerve growth factor receptor, sequence (P04629 whole entry, the tested form may be a part, canonical isoform): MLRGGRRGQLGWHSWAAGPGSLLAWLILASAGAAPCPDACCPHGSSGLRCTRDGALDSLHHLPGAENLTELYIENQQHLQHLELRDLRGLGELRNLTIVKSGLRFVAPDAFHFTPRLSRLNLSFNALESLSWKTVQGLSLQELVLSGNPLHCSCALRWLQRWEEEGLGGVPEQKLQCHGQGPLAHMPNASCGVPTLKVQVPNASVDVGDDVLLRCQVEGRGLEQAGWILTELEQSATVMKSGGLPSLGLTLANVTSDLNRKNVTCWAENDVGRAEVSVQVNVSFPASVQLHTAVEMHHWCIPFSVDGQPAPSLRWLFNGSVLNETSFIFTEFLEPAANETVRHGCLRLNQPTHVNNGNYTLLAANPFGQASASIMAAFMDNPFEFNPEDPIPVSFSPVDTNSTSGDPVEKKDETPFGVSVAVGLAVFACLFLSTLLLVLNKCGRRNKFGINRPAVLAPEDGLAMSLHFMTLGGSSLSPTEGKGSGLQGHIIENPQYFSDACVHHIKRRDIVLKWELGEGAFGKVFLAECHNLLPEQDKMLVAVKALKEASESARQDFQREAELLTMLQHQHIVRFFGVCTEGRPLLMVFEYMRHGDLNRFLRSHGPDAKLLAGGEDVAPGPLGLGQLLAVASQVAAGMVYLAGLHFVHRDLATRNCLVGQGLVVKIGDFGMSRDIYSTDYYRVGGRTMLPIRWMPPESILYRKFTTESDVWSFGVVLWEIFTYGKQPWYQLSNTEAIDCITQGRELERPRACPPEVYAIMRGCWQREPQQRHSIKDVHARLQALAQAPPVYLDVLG
Histone deacetylase 1, sequence (Q13547 whole entry, the tested form may be a part): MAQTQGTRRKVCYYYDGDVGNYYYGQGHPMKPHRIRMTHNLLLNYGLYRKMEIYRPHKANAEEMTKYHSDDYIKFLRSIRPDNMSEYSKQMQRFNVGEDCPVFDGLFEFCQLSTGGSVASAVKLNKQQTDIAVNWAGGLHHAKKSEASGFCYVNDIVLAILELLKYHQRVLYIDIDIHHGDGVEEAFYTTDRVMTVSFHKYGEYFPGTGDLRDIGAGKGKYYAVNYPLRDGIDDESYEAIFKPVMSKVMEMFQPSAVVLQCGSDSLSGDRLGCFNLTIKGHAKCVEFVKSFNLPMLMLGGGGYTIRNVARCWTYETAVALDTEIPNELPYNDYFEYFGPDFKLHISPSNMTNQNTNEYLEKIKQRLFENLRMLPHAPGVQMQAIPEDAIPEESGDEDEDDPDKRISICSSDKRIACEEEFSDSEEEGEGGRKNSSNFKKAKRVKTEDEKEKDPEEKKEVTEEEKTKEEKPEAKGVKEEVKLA
Histone deacetylase 8, sequence (Q9BY41 whole entry, the tested form may be a part): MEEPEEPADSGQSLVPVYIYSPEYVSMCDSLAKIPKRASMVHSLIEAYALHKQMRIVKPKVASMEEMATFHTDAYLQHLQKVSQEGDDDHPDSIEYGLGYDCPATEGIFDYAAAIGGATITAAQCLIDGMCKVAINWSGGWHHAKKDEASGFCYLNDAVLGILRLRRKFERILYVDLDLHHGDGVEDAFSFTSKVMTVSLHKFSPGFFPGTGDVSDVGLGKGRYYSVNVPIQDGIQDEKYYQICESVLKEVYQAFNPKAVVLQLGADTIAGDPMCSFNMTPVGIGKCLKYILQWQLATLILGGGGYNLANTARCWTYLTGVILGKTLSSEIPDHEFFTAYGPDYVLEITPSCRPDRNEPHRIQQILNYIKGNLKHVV

Compound: O=C(CCCCCCOc1ccc2cc1COC/C=C/COCc1cccc(c1)-c1ccnc(n1)N2)NO
- Activity (MOLM-14): 0.3%
- IC50 [1]: 2.05 µM
- inhibition [2]: Active
- IC50 [3]: 1 to 10 µM
- Activity [4]: 5.7%
- IC50 (Histone deacetylase 8): 0.74 µM
- IC50 [5]: 1.7 µM
- inhibition [6]: 67%
- inhibition (HEL 92.1.7): Dose-dependent effect
- IC50 (Histone deacetylase 1): 0.222 µM
- inhibition [7]: 56%
